Measurements from different studies.
Target: Calcium/calmodulin-dependent protein kinase type 1 (CAMK1, Homo sapiens, UniProt Q14012)

Cc1ccc(NC(=O)c2ccnc(C(F)(F)F)c2)cc1-c1cc(OCCO)nc(N2CCOCC2)c1
remaining binding (binding; 1 µM): 100%

C=CC(=O)N1CCC([C@@H]2CCNc3c(C(N)=O)c(-c4ccc(Oc5ccccc5)cc4)nn32)CC1
inhibition (enzyme activity; inhibitor; 1 µM): 7%

Cc1cc(O)c(-c2ccc([C@@H](C)CN(C)C)cc2)c2c1[nH]c(=O)c1sccc12
inhibition (cell-free assay; inhibitor; 0.1 µM; lysate): 2.27%

C1=C/COCc2cc(ccc2OCCN2CCCC2)Nc2nccc(n2)-c2cccc(c2)COC/1
remaining binding (binding; 0.1 µM): 65%

CCCCC(=O)Nc1ccc(-c2ccc3ncn(CCC)c(=O)c3c2)cn1
remaining binding (binding; competition with immobilised ligand; 0.5 µM): 88%

COc1ccc2oc(-c3ccc4nc(N)oc4c3)c/c(=N\c3ccccc3NC(=O)CCN)c2c1
remaining binding (binding; 1 µM): 70%

C[C@H]1CC[C@H](n2c3cnccc3c3cnc(Nc4ccc5c(n4)CCN(C(=O)CO)C5)nc32)CC1
remaining signal (cell-free assay; 1 µM): 45%

CC#CC(=O)N1CCC[C@H]1c1nc(-c2ccc(C(=O)Nc3ccccn3)cc2)c2c(N)nccn12
inhibition (enzyme activity; inhibitor; 1 µM): 26%
